Values after ≈ are worked out from the molar mass of the structure shown. Active and inactive are the calls of the source. The calls are words filed in the database; no cut-off is given here.
Assays:
[1] = Antioxidant activity assessed DPPH scavenging activity at 500 uM; format: functional
In short: (§1)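 DPPH free-radical scavenging was measured in a cell-free system, with IC50 determined. Constituents were also screened at 500 μM.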

[2] = Anti-inflammatory activity in human neutrophils assessed as inhibition of FMLP/CB-induced superoxide anion generation at 10 ug/mL; format: functional; settings: Neutrophil
In short: (§2)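 Human neutrophils were activated with FMLP/CB. Percentage inhibition of the response was measured with samples at 10 μg/mL. Values are mean ± SEM, n = 3–4, and significance was tested against the control value.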

[3] = Anti-inflammatory activity in human neutrophils assessed as inhibition of FMLP/CB-induced elastase release at 10 ug/mL; format: functional; settings: Neutrophil; in short: as §2
[4] = Antioxidant activity assessed DPPH scavenging activity; format: functional; in short: as §1
[5] = (§3) Anti-inflammatory activity in human neutrophils assessed as inhibition of FMLP/CB-induced superoxide anion generation; format: functional, cell-based; settings: Neutrophil
In short: (§4)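 Human neutrophils were activated with FMLP plus cytochalasin B (FMLP/CB). IC50 is the concentration giving 50% inhibition of the response. Values are mean ± SEM, n = 3–4.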

[6] = (§5) Anti-inflammatory activity in human neutrophils assessed as inhibition of FMLP/CB-induced elastase release; format: functional, cell-based; settings: Neutrophil; in short: as §4
Neutrophil [7] = experiment: as §3; format: functional, cell-based; in short: as §4
Neutrophil [8] = experiment: as §5; format: functional, cell-based; in short: as §4

O=C(O)c1ccco1
inhibition [1]: inactive

O=C1N[C@@H](Cc2ccc(O)cc2)C(=O)N2CCC[C@@H]12
inhibition [1]: inactive

COc1cc(/C=C/C(=O)O[C@H]2CC[C@]34C[C@]35CC[C@]3(C)[C@@H]([C@H](C)CCC=C(C)C)CC[C@@]3(C)[C@@H]5CC[C@H]4C2(C)C)ccc1O [GAMMA ORYZANOL]
inhibition at 10 µg/mL [2]: 28.2%
inhibition at 10 µg/mL [3]: 41.6%
inhibition [1]: inactive

O=C1O[C@H]([C@@H](O)CO)C(O)=C1O [ASCORBIC ACID]
IC50 [4]: 38.6 µM

O=c1c(-c2ccc(O)cc2)coc2cc(O)ccc12 [DAIDZEIN]
IC50 [5]: 6.19 µg/mL (≈ 24.3 µM)
inhibition [1]: inactive

CC(C)C[C@@H]1NC(=O)[C@@H]2CC[C@@H](O)N2C1=O
inhibition [1]: inactive

Cc1occc(=O)c1O
inhibition [1]: inactive

CC(C)[C@@H]1NC(=O)[C@@H]2CCCN2C1=O
inhibition [1]: inactive

O=C1N[C@@H](Cc2ccccc2)C(=O)N2CCC[C@@H]12
inhibition [1]: inactive

O=c1c(-c2ccc(O)c(O)c2)coc2cc(O)ccc12
IC50 [4]: 32 µM

O=C(O)c1cc2c([nH]c3ccccc32)c(-c2ccc(CO)o2)n1
inhibition [1]: inactive

COc1ccc2c(c1)c(CC(=O)O)c(C)n2C(=O)c1ccc(Cl)cc1 [INDOMETHACIN]
IC50 [5]: 38.3 µg/mL (≈ 107 µM)
IC50 [6]: 32 µg/mL (≈ 89.4 µM)
inhibition [1]: inactive

CC(C)[C@@H](C)/C=C/[C@@H](C)[C@H]1CC[C@H]2C3=CC=C4C[C@@H](O[C@@H]5O[C@H](CO)[C@@H](O)[C@H](O)[C@H]5O)CC[C@]4(C)[C@H]3CC[C@]12C
IC50 [5]: 5.42 µg/mL (≈ 9.7 µM)
IC50 [6]: 5.62 µg/mL (≈ 10.1 µM)
inhibition [1]: inactive

O=C1C[C@H](O)[C@@H](CO)O1
inhibition [1]: inactive

OCc1ccc(-c2nccc3c2[nH]c2ccccc23)o1 [PERLOLYRIN]
IC50 [5]: 0.45 µg/mL (≈ 1.7 µM)
inhibition (Neutrophil [7]): Dose-dependent effect
IC50 [6]: 1.68 µg/mL (≈ 6.36 µM)
inhibition (Neutrophil [8]): Dose-dependent effect
inhibition [1]: inactive
